Measured values from different studies.
Read-out: enzyme activity
Action: inhibitor
EGFR L858R/T790M: Epidermal growth factor receptor (EGFR, Homo sapiens, UniProt P00533, L858R/T790M)
EGFR: Epidermal growth factor receptor (EGFR, Homo sapiens, UniProt P00533)

| Compound | target | method | notes | IC50 [nM] |
| --- | --- | --- | --- | --- |
| COc1ccc(-c2nn(-c3ccc(S(C)(=O)=O)cc3)cc2/C=N/N=c2\[nH]c(-c3ccc(Br)cc3)cs2)cc1 | EGFR L858R/T790M | – | – | 31 |
| C=C(Cl)C(=O)Nc1cc(Nc2nc(N3CCOCC3)c3sccc3n2)c(OC)cc1N(C)CCN(C)C | EGFR | ELISA | – | > 1000 |
| Nc1ccc(-c2csc(Nc3ccc4c(O)ncnc4c3)n2)cc1 | EGFR | ELISA | – | 14.2 |
| CN(C)C/C=N/NC(=O)Nc1cc2c(Nc3ccc(F)c(Cl)c3)ncnc2cc1O[C@H]1CCOC1 | EGFR | – | – | 0.2 |
| Fc1ccc(-c2n[nH]cc2C=NNc2ccnc3cc(Cl)ccc23)cc1 | EGFR | mobility shift | – | 73000 |
| COc1cc2ncnc(Nc3ccc(F)c(Cl)c3)c2cc1NC(=O)N/N=C/c1cccn1CCN(C)C | EGFR | – | – | 0.1 |
| CC(C)Cc1ccc(-c2nn(-c3ccc(S(C)(=O)=O)cc3)cc2/C=N/N=c2\[nH]c(-c3ccc([N+](=O)[O-])cc3)cs2)cc1 | EGFR L858R/T790M | – | – | 164 |
| O=C(N/N=C/CN1CCOCC1)Nc1cc2c(Nc3ccc(F)c(Cl)c3)ncnc2cc1O[C@H]1CCOC1 | EGFR | – | – | 1.5 |
| Oc1ncnc2cc(Nc3nc(-c4ccccc4)cs3)ccc12 | EGFR | ELISA | – | 10 |
| COc1cc2ncnc(Nc3ccccc3)c2cc1OC | EGFR | mobility shift | – | 14 |
| C=C(Cl)C(=O)Nc1cc(Nc2nc(Nc3cnn(C)c3)c3sccc3n2)c(OC)cc1N1CCN(C)CC1 | EGFR | ELISA | – | > 1000 |
| COc1cccc(CNc2ncnc3cc(Cl)ccc23)c1 | EGFR | mobility shift | – | 1700 |
| COc1ccc(-c2nn(-c3ccc(S(C)(=O)=O)cc3)cc2C=N/N=c2\[nH]c(-c3ccc([N+](=O)[O-])cc3)cs2)cc1 | Epidermal growth factor receptor (EGFR, Homo sapiens, UniProt P00533, L858R) | – | – | 31 |
| OCc1ccc(Nc2ccc3c(Nc4cccc(C(F)(F)F)c4)ncnc3c2)cc1 | EGFR | radiometric | – | 2.53 |
| Oc1ccc(-c2csc(Nc3ccc4c(O)ncnc4c3)n2)cc1 | EGFR | ELISA | – | 16.3 |
| C=CC(=O)Nc1cc(Nc2nccc(-c3cn(C4CC4)c4ccccc34)n2)c(OC)cc1N(C)CCN(C)C | Epidermal growth factor receptor (EGFR, Homo sapiens, UniProt P00533, L861Q) | TR-FRET | – | 1.07 |
| CCC(=O)Nc1cc(Nc2nc(N3CCc4sccc4C3)c3cccnc3n2)c(OC)cc1N1CCSCC1 | EGFR | ELISA | – | > 1000 |
| COCCOc1cc2ncnc(Nc3ccc(OCCn4ccnc4[N+](=O)[O-])c(Cl)c3)c2cc1OCCOC | EGFR | FRET | – | 230 |
| C=CC(=O)Nc1cc(Nc2nccc(Nc3cc(Cl)c(F)cc3C(C)(C)O)n2)c(OC)cc1N1CC[C@@H](N(C)C)C1 | EGFR L858R/T790M | – | with preincubation | 13 |
| O=C(N/N=C/CN1CCCCC1)Nc1cc2c(Nc3ccc(F)c(Cl)c3)ncnc2cc1O[C@H]1CCOC1 | EGFR | – | – | 0.1 |
| COc1cc2ncnc(Nc3ccc(OCCCn4ccnc4[N+](=O)[O-])c(Cl)c3)c2cc1OCCCN1CCOCC1 | EGFR | FRET | – | 180 |
| C=CC(=O)Nc1cc(Nc2nc(N3CCc4sccc4C3)c3cccnc3n2)c(OC)cc1N1CCC(N(C)C)CC1 | EGFR L858R/T790M | ELISA | – | 349 |
| COc1cc2ncnc(Nc3ccc(F)c(Cl)c3)c2cc1NC(=O)N/N=C/c1cccn1CCCN(C)C | EGFR | – | – | 1.2 |
| COCCOc1cc2ncnc(Nc3ccc(OCCCn4ccnc4[N+](=O)[O-])c(Cl)c3)c2cc1OCCOC | EGFR | FRET | – | 400 |
| CN1CCN(C/C=N/NC(=O)Nc2cc3c(Nc4ccc(F)c(Cl)c4)ncnc3cc2O[C@H]2CCOC2)CC1 | EGFR | – | – | 1.8 |
| C=C(Cl)C(=O)Nc1cc(Nc2nc(Nc3cnn(C)c3)c3sccc3n2)c(OC)cc1N(C)CCN(C)C | EGFR L858R/T790M | ELISA | – | 5.9 |
| O=C(N/N=C/c1cccn1CCN1CCOCC1)Nc1cc2c(Nc3ccc(F)c(Cl)c3)ncnc2cc1O[C@H]1CCOC1 | EGFR | – | – | 0.6 |
| C=C(Cl)C(=O)Nc1cc(Nc2nc(N3CCc4sccc4C3)c3sccc3n2)c(OC)cc1N(C)CCN(C)C | EGFR L858R/T790M | ELISA | – | 13 |
| CCN(CC)CCCn1cccc1/C=N/NC(=O)Nc1cc2c(Nc3ccc(F)c(Cl)c3)ncnc2cc1O[C@H]1CCOC1 | EGFR L858R/T790M | – | – | 12.8 |
| COc1ccc(-c2csc(Nc3ccc4c(O)ncnc4c3)n2)cc1 | EGFR | ELISA | – | 10.1 |
